Key:
[1] = system: Radical scavenging activity; test: Antioxidant activity assessed as DPPH radical scavenging activity by HPLC; format: functional
Outline: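 In the HPLC DPPH assay, test material in methanol or DMSO is mixed 1:1 with methanolic DPPH (final 250 μM) and held in the dark for 20 min at room temperature, then filtered and run on reversed-phase HPLC with diode-array detection. IC50 is obtained by linear regression over at least five concentrations, each in triplicate.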

[2] = DPPH radical scavenging activity assessed as ratio of IC50 for trolox to IC50 for test compound; format: functional
Outline: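 TEAC is the ratio of Trolox IC50 to sample IC50. Both come from the same HPLC DPPH scavenging assay: 250 μM final DPPH, 20 min in the dark at room temperature, reversed-phase HPLC with diode-array detection. Each IC50 is derived by linear regression from at least five concentrations in triplicate.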

Row | IC50 [1] [µM] | SMILES | Ratio IC50 [2]
1 | 67.8 | Cc1c(C)c2c(c(C)c1O)CCC(C)(C(=O)O)O2 (stereo unspecified) [TROLOX] | 1
2 | 63.6 | Cc1c(C)c2c(c(C)c1O)CC[C@@](C)(CCC[C@H](C)CCC[C@H](C)CCCC(C)C)O2 [ALPHA-TOCOPHEROL] | 1.07
3 | 52.7 | CC(C)(Sc1cc(C(C)(C)C)c(O)c(C(C)(C)C)c1)Sc1cc(C(C)(C)C)c(O)c(C(C)(C)C)c1 [PROBUCOL] | 1.29
